High-throughput results deposited in PubChem by several laboratories.
CFTR F508del cor = correctors of CFTR F508del function in bronchial epithelial cells | CFBE cells, YFP halide quenching; stimulated with forskolin plus potentiator P3; % fluorescence drop versus neutral controls | activity (quench increase), % at 7.58 µM | actives 0.36% (n = 350,000);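 active means mean added fluorescence quench of at least 8% versus neutral control, with both replicates also reaching 8%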;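 further: cells transiently co-express mutant CFTR-F508del with the halide-sensitive YFP; corrector assay measuring rescue of mutant channel to the surface after 24 h compound exposure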
Scp-1 inhibitor = blocks human Scp-1 phosphatase activity; Recombinant Scp1, phosphopeptide, malachite green phosphate absorbance; inhibition, % at 20 µM; actives 0.88% (n = 340,000); AID 493091;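 active means inhibition above about 50% at 20 µM, limit read from the data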
Target sequence (Q9GZU7 76-261 limits assumed): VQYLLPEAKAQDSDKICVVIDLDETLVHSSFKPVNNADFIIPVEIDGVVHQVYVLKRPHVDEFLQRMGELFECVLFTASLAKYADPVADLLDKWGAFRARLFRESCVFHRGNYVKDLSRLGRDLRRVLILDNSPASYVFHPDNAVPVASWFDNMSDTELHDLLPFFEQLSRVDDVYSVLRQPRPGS
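Times: enzyme reaction 45 min at room temperature, colour 5 min, stabilisation 30 min. Material: SCP-1 catalytic fragment, aa 76-261. Medium: Acidic Tris acetate buffer with magnesium and detergent. Signal: colorimetric free-phosphate detection, absorbance 630 nm. Read-out basis: % inhibition of SCP-1 phosphate liberation. Reagent: Phosphorylated 17-residue peptide substrate.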
DNMT1 inh = blocks human DNA methyltransferase DNMT1. P26358. DNMT1 molecular beacon, Hinp1I cleavage, fluorescence. inhibition (reported as % activation of signal), % at 10 µM. actives 0.83% (n = 360,000). AID 588458; in the data active means inhibition above about 50%
LMPTP block = LMPTP (human) inhibition; actives 0.22% (n = 360,000); P24666; inhibition, % at 20 µM; recombinant LMPTP-A, OMFP fluorogenic substrate, fluorescence intensity;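 active means compounds that cut the enzyme signal by at least half of the control window in the single-dose screen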
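Test system – LMPTP-A phosphatase enzyme · Quantity – 0.625 nM LMPTP-A final · Reagent – OMFP substrate, 400 µM final · Dosing – one test concentration per compound, 20 µM, with 3% DMSO overall · Timing – 50 min enzyme reaction at room temperature, protected from light · Detection – fluorescence intensity · Controls – substrate-only low control, DMSO enzyme-plus-substrate high control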
SUMO1-SIM PPI = SUMO1-SIM interaction modulation. P63165. SUMO1 binding to a labelled peptide, TR-FRET, 1 h. inhibition, % at 20 µM. actives 0.33% (n = 360,000); in the data active means inhibition above about 37%
STEP block = inhibitors of human striatal-enriched phosphatase STEP; recombinant STEP, OMFP fluorogenic substrate, fluorescence; inhibition, % at 20 µM; actives 0.25% (n = 360,000); AID 588621;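 active means inhibition at 20 µM, scaled per plate between control wells, above about 37%, limit read from the data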
Target sequence (P54829 whole entry, looked up): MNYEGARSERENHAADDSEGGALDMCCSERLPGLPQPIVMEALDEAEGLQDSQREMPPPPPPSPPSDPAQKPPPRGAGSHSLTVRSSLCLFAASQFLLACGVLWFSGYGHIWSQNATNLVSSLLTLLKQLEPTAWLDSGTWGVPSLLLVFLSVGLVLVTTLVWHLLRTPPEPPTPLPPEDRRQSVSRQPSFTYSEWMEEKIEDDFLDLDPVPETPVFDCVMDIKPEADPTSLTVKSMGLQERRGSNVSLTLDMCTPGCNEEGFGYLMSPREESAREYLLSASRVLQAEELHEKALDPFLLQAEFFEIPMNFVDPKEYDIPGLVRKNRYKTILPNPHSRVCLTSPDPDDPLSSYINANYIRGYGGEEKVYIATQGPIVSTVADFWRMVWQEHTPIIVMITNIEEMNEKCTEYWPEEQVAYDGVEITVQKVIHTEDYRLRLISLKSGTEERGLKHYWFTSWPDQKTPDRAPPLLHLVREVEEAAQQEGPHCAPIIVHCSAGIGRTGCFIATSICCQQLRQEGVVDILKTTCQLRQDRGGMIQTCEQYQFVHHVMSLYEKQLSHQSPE
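Test system: STEP tyrosine phosphatase / Reagent: OMFP at 25 µM / Doses: 20 µM, 1% DMSO / Read-out: percent inhibition scaled to no-enzyme and uninhibited-enzyme controls, plate-pattern corrected / Detection: FITC-channel fluorescence of OMFP product / Medium: Bis-Tris buffer pH 6.0, 2.5 mM DTT, 0.005% Tween 20 / Schedule: 20 min at room temperature, dark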
Scp1 confirm = confirmation of human Scp-1 phosphatase inhibitors | recombinant SCP-1 catalytic domain, phosphate release, malachite green absorbance | actives 61% (n = 2,500) | inhibition, % at 20 µM | shares compounds with Scp-1 inhibitor
MG interference = interferes with malachite green readout, flagging false Scp-1 hits | shares compounds with Scp-1 inhibitor | Colorimetric interference counterscreen, malachite green absorbance 630 nm | apparent inhibition (interference), % at 20 µM | 2,500 tested, under 10 active | AID 540313;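 further: compounds added after enzyme reaction finished so only phosphate colour detection is probed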
Scp-1 Tm shift = validation of human Scp-1 inhibitors by thermal shift binding | Recombinant SCP1, Sypro Orange thermal shift Tm | thermal shift relative to vanadate control, % at 40 µM | actives 25% (n = 1,500) | shares compounds with Scp-1 inhibitor | AID 540329;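 active means substances whose mean melting-temperature shift, as a percentage of the reference inhibitor's shift, reaches about 5.3%, limit read from the data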
DNMT1 inh conf = confirmation of human DNMT1 inhibitors | shares compounds with DNMT1 inh | AID 602385 | DNMT1 molecular beacon HinP1I cleavage, fluorescence | inhibition, % at 10 µM | actives 8% (n = 2,300);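 active means average inhibition of at least 30% in the single-concentration confirmation test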
Beacon interf = counter-screen for DNMT1 inhibitors: spectral interference; shares compounds with DNMT1 inh; DNMT1 molecular beacon spectral interference counterscreen, fluorescence 485/520; activation (fluorescence interference), % at 10 µM; actives 1% (n = 2,300); AID 602387;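 active means activation of at least 30% at 10 µM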;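 further: DNMT1 catalytic domain with a HinP1I cleavage step and a FAM/dabcyl DNA beacon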
STEP inh conf = confirmation of human STEP phosphatase inhibitors | shares compounds with STEP block | recombinant STEP, OMFP fluorogenic substrate, fluorescence | inhibition, % at 20 µM | actives 32% (n = 520); call rule not given here
Of the large screens only hits and unclear results are named; the others gave an inactive call (follow-up assays come after a bar, where shown). A selection: hits, their analogues and other compounds. The true share with any hit is near 1.6%.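 How the source made its calls, unless noted: active means inhibition of at least 30% at 20 µM; inactive means the rest.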

COc1ccc(C2=NN(C(=O)CCCC(=O)O)C(c3cn(-c4ccccc4)nc3-c3ccccc3)C2)cc1 (stereo not drawn)	Scp-1 inhibitor 96.7, STEP block 69.8 | Scp1 confirm 85.9 | MG interference inactive | Scp-1 Tm shift inactive | STEP inh conf inactive
O=C(N/N=C/c1ccccc1Cl)c1nc2ccc([N+](=O)[O-])cc2c(=O)[nH]1	Scp-1 inhibitor 70.2, STEP block 54.0 (no result: CFTR F508del cor) | Scp1 confirm 31.7 | MG interference inactive | Scp-1 Tm shift 7.5 | STEP inh conf inactive
Cc1cc(C)c2nc(-c3ccccn3)cc(C(=O)Nc3ccc(S(=O)(=O)Nc4cc(C)on4)cc3)c2c1	none (no result: CFTR F508del cor)
N#Cc1c(C(F)(F)F)cc(-c2cccs2)nc1SCc1cccnc1	none (no result: CFTR F508del cor)
COc1ccc(Cn2c(-c3ccco3)nc3c(c(=O)c4ccccc4n3C)c2=O)cc1	Scp-1 inhibitor 90.8, LMPTP block 69.1, SUMO1-SIM PPI 45.0, STEP block 79.8 | Scp1 confirm inactive | MG interference inactive | STEP inh conf inactive
CCc1ccc(N=C2NC(=O)/C(=C/c3ccc(OCC(=O)O)cc3)S2)cc1	Scp-1 inhibitor 74.2, STEP block 41.4 | Scp1 confirm 42.4 | MG interference inactive | Scp-1 Tm shift inactive | STEP inh conf 70.5
CCc1cccc(NS(=O)(=O)c2ccc3c(c2)NC(=O)CC(=O)N3)c1	none | Scp1 confirm inactive | MG interference inactive
N#Cc1c(NC(=O)/C=C/c2ccco2)sc2c1CCCC2	none (no result: CFTR F508del cor)
CCN(c1ccccc1)S(=O)(=O)c1cc(C(=O)OC(C)C(=O)Nc2ccc3c(c2)OCCO3)ccc1C (stereo not drawn)	Scp-1 inhibitor 81.3, STEP block 41.2 | Scp1 confirm 63.2 | MG interference inactive | Scp-1 Tm shift 7.5 | STEP inh conf 59.2
C=CC1=C(C(=O)O)N2C(=O)C(NC(=O)Cc3ccccc3)C2SC1 (stereo not drawn)	Scp-1 inhibitor 96.2, DNMT1 inh 89.9, LMPTP block 72.9, SUMO1-SIM PPI 84.7, STEP block 87.9 (no result: CFTR F508del cor) | Scp1 confirm 78.2 | MG interference inactive | Scp-1 Tm shift inactive | DNMT1 inh conf inactive | Beacon interf inactive | STEP inh conf 35.8
CCOC(=O)c1cnc2nc(COc3ccccc3)[nH]n2c1=O	none (no result: CFTR F508del cor)
Cc1c(F)cccc1NC(=O)CCCCCC1NC(=O)NC1C (stereo not drawn)	none | Scp1 confirm inactive | MG interference inactive
C[C@H]1CN([C@@H](C)CO)S(=O)(=O)c2ccc(C#Cc3ccc(F)cc3)cc2O[C@@H]1CN(C)C(=O)NC1CCCCC1	none (no result: Scp-1 inhibitor, DNMT1 inh, LMPTP block, SUMO1-SIM PPI, STEP block)
CCN(c1ccccc1)S(=O)(=O)c1cc(C(=O)OCC(=O)c2c(N)n(C)c(=O)n(C)c2=O)ccc1C	Scp-1 inhibitor 61.9, DNMT1 inh 92.9, STEP block 45.7 | Scp1 confirm 62.6 | MG interference inactive | Scp-1 Tm shift inactive | DNMT1 inh conf inactive | Beacon interf inactive | STEP inh conf 70.4
Nc1c(C(=O)N/N=C/c2ccc(Cl)cc2)cnn1-c1ccccc1	none
Cc1ccc(-c2nc(NC(=O)CSc3cc(C)c4ccccc4n3)ns2)cc1	Scp-1 inhibitor 106.0, DNMT1 inh 89.9, LMPTP block 66.4, STEP block 69.9 | Scp1 confirm 83.6 | MG interference inactive | Scp-1 Tm shift inactive | DNMT1 inh conf inactive | Beacon interf inactive | STEP inh conf 49.9
O=C1NC(=Nc2cccnc2)S/C1=C/c1ccc(F)cc1	CFTR F508del cor 14.3, Scp-1 inhibitor 87.4, STEP block 61.2 | Scp1 confirm 50.4 | MG interference inactive | Scp-1 Tm shift inactive | STEP inh conf inactive
Cc1csc2nc(NC(=O)c3ccccc3)sc(=O)c12	Scp-1 inhibitor 87.2, LMPTP block 56.7, STEP block 79.3 | Scp1 confirm 69.8 | MG interference inactive | Scp-1 Tm shift inactive | STEP inh conf inactive
Nc1cc(S(=O)(=O)Nc2ccccc2Cl)ccc1N1CCOCC1	none
CCCC#Cc1ccc([C@@H]2[C@@H](CO)N3C(=O)CN(C(=O)NC4CCCC4)C[C@H]23)cc1	none (no result: Scp-1 inhibitor, DNMT1 inh, LMPTP block, SUMO1-SIM PPI, STEP block)
O=C(Cn1ccc(NC(=O)OCc2ccccc2)nc1=O)NCc1ccc2[nH]ccc2c1	none | Scp1 confirm inactive | MG interference inactive
COc1ccc2c3c([nH]c2c1)[C@@H](CO)N(C(C)=O)CC31CN(Cc2ccccc2Cl)C1	none (no result: Scp-1 inhibitor, DNMT1 inh, LMPTP block, SUMO1-SIM PPI, STEP block)
COc1ccc(NC(=O)Nc2ccc3c(c2)C(=O)N([C@H](C)CO)C[C@@H](C)[C@H](CN(C)S(=O)(=O)c2cccs2)OCCCC[C@H](C)O3)cc1	none (no result: Scp-1 inhibitor, DNMT1 inh, LMPTP block, SUMO1-SIM PPI, STEP block)
Cn1c2ccccc2c(=O)c2c(=O)n(-c3ccc(F)cc3)c(-c3cccs3)nc21	Scp-1 inhibitor 101.3, STEP block 43.7 | Scp1 confirm 53.8 | MG interference inactive | Scp-1 Tm shift inactive | STEP inh conf inactive
COc1ccc2cc3c(N)nn(C(=O)c4cccc([N+](=O)[O-])c4)c3nc2c1	Scp-1 inhibitor 98.1, DNMT1 inh 76.9, LMPTP block 66.0, SUMO1-SIM PPI 52.7, STEP block 97.9 (no result: CFTR F508del cor) | Scp1 confirm 79.5 | MG interference inactive | Scp-1 Tm shift inactive | DNMT1 inh conf inactive | Beacon interf inactive | STEP inh conf inactive
Cc1ccc(S(=O)(=O)Cc2ccc(C(=O)O)o2)cc1	Scp-1 inhibitor 86.5, DNMT1 inh 88.8, STEP block 55.3 | Scp1 confirm 50.4 | MG interference inactive | Scp-1 Tm shift 7.9 | DNMT1 inh conf inactive | Beacon interf inactive | STEP inh conf 50.4
